Measurements from different studies.
Compare with care: the assays were run in different laboratories.
Target: Ephrin type-A receptor 8 (EPHA8, Homo sapiens, UniProt P29322)
One construct used (P29322 28-1005): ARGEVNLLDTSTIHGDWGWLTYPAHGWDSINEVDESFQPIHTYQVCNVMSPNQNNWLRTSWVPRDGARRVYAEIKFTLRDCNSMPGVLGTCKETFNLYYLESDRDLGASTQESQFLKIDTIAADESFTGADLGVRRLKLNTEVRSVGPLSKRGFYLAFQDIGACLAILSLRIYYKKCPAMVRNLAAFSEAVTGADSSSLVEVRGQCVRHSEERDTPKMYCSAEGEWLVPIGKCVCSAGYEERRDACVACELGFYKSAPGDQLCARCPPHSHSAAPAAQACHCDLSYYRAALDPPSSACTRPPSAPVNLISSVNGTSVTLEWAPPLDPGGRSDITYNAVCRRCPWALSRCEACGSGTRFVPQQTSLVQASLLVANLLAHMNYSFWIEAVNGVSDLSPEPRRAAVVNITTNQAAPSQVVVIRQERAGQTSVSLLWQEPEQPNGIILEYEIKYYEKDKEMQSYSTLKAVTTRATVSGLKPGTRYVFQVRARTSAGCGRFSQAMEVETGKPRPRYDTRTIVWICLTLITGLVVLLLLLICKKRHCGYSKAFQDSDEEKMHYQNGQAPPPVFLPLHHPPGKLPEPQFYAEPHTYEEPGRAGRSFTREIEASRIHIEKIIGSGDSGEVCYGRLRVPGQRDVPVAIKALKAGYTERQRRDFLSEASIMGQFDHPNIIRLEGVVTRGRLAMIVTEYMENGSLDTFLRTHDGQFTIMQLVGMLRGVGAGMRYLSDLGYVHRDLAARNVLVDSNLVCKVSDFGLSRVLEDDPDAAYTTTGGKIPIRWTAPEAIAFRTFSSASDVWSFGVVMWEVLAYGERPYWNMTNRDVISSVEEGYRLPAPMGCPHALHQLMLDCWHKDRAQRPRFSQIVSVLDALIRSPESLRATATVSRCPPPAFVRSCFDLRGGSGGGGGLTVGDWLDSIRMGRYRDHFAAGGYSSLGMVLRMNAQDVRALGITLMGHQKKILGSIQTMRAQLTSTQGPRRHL

CCN1CCN(Cc2ccc(C(=O)Nc3ccc(C)c(Oc4ccc5c(c4)CC(=O)N5)c3)cc2C(F)(F)F)CC1 — remaining binding (binding, competition with immobilised ligand; 1 µM): 82%
CCOCCn1cc(C(=O)Nc2ccc(-n3nc(-c4cccnc4)cc3C(F)(F)F)cn2)ccc1=O — remaining binding (cell-free assay, competition with immobilised ligand; 1 µM): 84%
COc1ncc2cc3ccccc3nc2c1C#N — remaining binding (cell-free assay, competition with immobilised ligand; 5 µM): 94%
Cc1noc([C@H]2C[C@@H](c3ccc(C(F)(F)F)cc3)CN(C(=O)N3CCS(=O)(=O)C3)C2)n1 — remaining binding (cell-free assay, competition with immobilised ligand; 1 µM): 100%
CN(C)c1nccc(-c2cnn3ncccc23)n1 — remaining binding (binding; 1 µM): 100%
C[C@H](c1ccnc(Nc2nc3ccc(-c4cc(N(C)C)ncn4)cc3[nH]2)c1)N1CCN(C(=O)CC(F)(F)F)CC1 — remaining binding (cell-free assay, competition with immobilised ligand; 0.1 µM): 100%
Cc1cnn2ncc(-c3ccnc(N(C)C)n3)c2c1 — remaining binding (binding; 1 µM): 99%
Nc1ncc2c(n1)-c1c([nH]c3ccc(C#CC4CC4)cc13)CCCC2 — remaining binding (binding, competition with immobilised ligand; 1 µM): 89%
CN(C)c1ncc(F)c(-c2cnn3ncccc23)n1 — remaining binding (binding; 1 µM): 100%
CC(=O)C1=C(C)N(c2cccc(C(F)(F)F)c2)C(=O)N[C@@H]1c1ccc(C#N)nc1 — remaining binding (cell-free assay, competition with immobilised ligand; 1 µM): 100%
O=C(c1ccc(Nc2ncc(Cl)c(-c3cc4ccccc4s3)n2)cc1)N1CCC(N2CCCC2)CC1 — remaining binding (binding, competition with immobilised ligand; 1 µM): 83%
c1cnn2ncc(-c3ccnc(N4CCC45COC5)n3)c2c1 — remaining binding (binding; 1 µM): 89%
O=C(c1ccc(Nc2nccc(-c3cc4ccccc4s3)n2)cc1)N1CCC(N2CCCC2)CC1 — remaining binding (binding, competition with immobilised ligand; 1 µM): 100%
FC(F)(F)Oc1cccc(-c2cnc3ccc(-c4ccncc4)nn23)c1 — remaining binding (cell-free assay, competition with immobilised ligand; 5 µM): 91%
COc1cc(-c2cn(C3CCc4c(F)cccc4N(CC(F)(F)F)C3=O)nn2)ccc1-n1cnc(C)c1 (centres unmarked) — remaining binding (cell-free assay, competition with immobilised ligand; 1 µM): 100%
O=C(Nc1c[nH]nc1C(=O)NC1CCNCC1)c1cc(F)cc(F)c1 — remaining binding (binding, competition with immobilised ligand; 1 µM): 100%
Cc1cnc(Nc2ccc(C(=O)N3CCC(N4CCCC4)CC3)cc2)nc1-c1cc2ccccc2s1 — remaining binding (binding, competition with immobilised ligand; 1 µM): 100%
Nc1c(C(=O)NCc2ccc(C(=O)NCCCC3CCCCC3)cc2)cnn1-c1ccccc1 — remaining binding (cell-free assay, competition with immobilised ligand; 0.1 µM): 100%
CN(CCCC(F)(F)F)c1nccc(-c2cnn3ncccc23)n1 — remaining binding (binding; 1 µM): 93%
COc1cnc(Nc2cccc(S(N)(=O)=O)c2)nc1N1CCN(c2ccccc2)C(=O)C1 — remaining binding (binding, competition with immobilised ligand; 1 µM): 100%
